Data on one compound can be found in ChEMBL document CHEMBL4014339, “Discovery of 1,4-Benzodiazepine-2,5-dione (BZD) Derivatives as Dual Nucleotide Binding Oligomerization Domain Containing 1/2 (NOD1/NOD2) Antagonists Sensitizing Paclitaxel (PTX) To Suppress Lewis Lung Carcinoma (LLC) Growth in Vivo” (J Med Chem, 2017).

The target of assay [1] is Toll-like receptor 2 (Homo sapiens) (UniProt O60603). Description: Inhibition of human TLR2 expressed in HEK-Blue cells assessed as reduction in Pam3CSK4-stimulated SEAP release preincubated for 3 hrs followed by Pam3CSK4 addition measured after 20 hrs by spectrophotometric analysis. It is filed as cell-based.
Assay [2] has as its target T1, Nucleotide-binding oligomerization domain-containing protein 1 (Homo sapiens) (UniProt Q9Y239).
T1 sequence (whole entry): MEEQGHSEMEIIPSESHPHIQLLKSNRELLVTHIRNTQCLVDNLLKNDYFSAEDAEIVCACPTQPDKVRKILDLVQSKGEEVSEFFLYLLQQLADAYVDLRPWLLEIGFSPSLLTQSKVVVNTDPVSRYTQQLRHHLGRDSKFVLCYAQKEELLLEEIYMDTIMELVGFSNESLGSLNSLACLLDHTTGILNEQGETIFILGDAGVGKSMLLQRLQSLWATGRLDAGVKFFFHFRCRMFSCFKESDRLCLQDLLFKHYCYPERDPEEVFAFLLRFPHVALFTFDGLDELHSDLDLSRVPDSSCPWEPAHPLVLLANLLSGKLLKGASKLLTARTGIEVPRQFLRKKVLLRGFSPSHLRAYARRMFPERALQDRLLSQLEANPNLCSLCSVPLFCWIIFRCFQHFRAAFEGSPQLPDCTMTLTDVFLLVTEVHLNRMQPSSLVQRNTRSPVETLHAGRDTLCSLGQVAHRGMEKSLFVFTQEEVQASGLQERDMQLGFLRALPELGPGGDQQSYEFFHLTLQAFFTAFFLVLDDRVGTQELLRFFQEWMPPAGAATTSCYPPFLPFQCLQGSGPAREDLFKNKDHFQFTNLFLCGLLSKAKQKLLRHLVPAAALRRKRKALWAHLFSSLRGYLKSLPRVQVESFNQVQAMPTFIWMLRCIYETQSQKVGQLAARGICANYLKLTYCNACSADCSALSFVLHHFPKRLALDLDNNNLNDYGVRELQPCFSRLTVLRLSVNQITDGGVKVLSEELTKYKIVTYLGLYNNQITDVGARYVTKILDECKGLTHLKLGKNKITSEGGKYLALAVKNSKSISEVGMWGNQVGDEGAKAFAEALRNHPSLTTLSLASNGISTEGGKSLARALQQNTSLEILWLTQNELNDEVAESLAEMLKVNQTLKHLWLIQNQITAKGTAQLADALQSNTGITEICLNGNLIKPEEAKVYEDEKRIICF
As to the kind of experiment: Inhibition of NOD1 in human PBMC-derived macrophages assessed as reduction in C12-iE-DAP-stimulated TNFalpha mRNA expression at 10 uM preincubated for 1 hr followed by C12-iE-DAP stimulation for 90 mins by RT-qPCR analysis. In a few lines:
(§1)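 Human CD14+ monocytes from donor PBMC, differentiated 7 days with M-CSF 20 ng/mL to macrophages; 1.0 × 10^6 cells pretreated 1 h with compound (final 0.1% DMSO), then C12-iE-DAP 500 ng/mL or MDP 5 μg/mL for 90 min. IL-6/TNF-α mRNA by qRT-PCR, normalized to GAPDH; stimulated response set to 100%.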
For orientation: Real-time PCR tracks product formation cycle by cycle.

Assay [3] has as its target T2, Nucleotide-binding oligomerization domain-containing protein 2 (Homo sapiens, UniProt Q9HC29). Description: Inhibition of NOD2 in human PBMC-derived macrophages assessed as reduction of MDP-mediated decrease in IkBalpha levels at 1 to 10 uM preincubated for 1 hr followed by MDP stimulation for 1 hr by Western blot analysis. For orientation: A western blot detects proteins with antibodies after separation by electrophoresis.

In assay [4] the test system is Lewis lung carcinoma cell line. Description: Antitumor activity against mouse LLC cells implanted in C57BL/6 mouse assessed as tumor weight inhibition at 20 mg/kg, iv administered daily measured 11 days after tumor implantation. It is filed as functional, organism-based.
Assay [5] concerns the target T2, Nucleotide-binding oligomerization domain-containing protein 2. Description: Inhibition of NOD2 in human PBMC-derived macrophages assessed as reduction in MDP-stimulated TNFalpha mRNA expression at 10 uM preincubated for 1 hr followed by MDP stimulation for 90 mins by RT-qPCR analysis. In a few lines: as §1
In assay [6] the target is T1, Nucleotide-binding oligomerization domain-containing protein 1 (Homo sapiens). Description: Inhibition of human NOD1 expressed in HEK293 cells assessed as reduction in C12-iE-DAP-stimulated IL8 secretion preincubated with compound followed by C12-iE-DAP stimulation measured after 24 hrs by ELISA. It is filed as cell-based. In general terms: ELISA stands for enzyme-linked immunosorbent assay.

Assay [7] shares this target. As to the kind of experiment: Antagonist activity at human NOD1 expressed in HEK-blue cells assessed as inhibition of C12-iE-DAP-stimulated cell activation at 5 uM preincubated for 3 hrs followed by C12-iE-DAP addition measured after 20 hrs by SEAP reporter gene assay. The class given is cell-based.
Assay [8] addresses Toll-like receptor 4 (Homo sapiens) (UniProt O00206). As to the kind of experiment: Inhibition of human TLR4 expressed in HEK-Blue cells assessed as reduction in LPS-EK-stimulated SEAP release preincubated for 3 hrs followed by LPS-EK addition measured after 20 hrs by spectrophotometric analysis. The class given is cell-based.
The target in assay [9] is T1, Nucleotide-binding oligomerization domain-containing protein 1 (Homo sapiens). Description: Inhibition of NOD1 in human PBMC-derived macrophages assessed as reduction in C12-iE-DAP-stimulated IL6 mRNA expression at 10 uM preincubated for 1 hr followed by C12-iE-DAP stimulation for 90 mins by RT-qPCR analysis. In a few lines: as §1
The target in assay [10] is T2, Nucleotide-binding oligomerization domain-containing protein 2. Description: Inhibition of human NOD2 expressed in HEK293 cells assessed as suppression of MDP-stimulated ERK phosphorylation preincubated for 1 hr followed by MDP stimulation measured after 1 hr by Western blot analysis.
In assay [11] the target is T1, Nucleotide-binding oligomerization domain-containing protein 1 (Homo sapiens). Description: Inhibition of NOD1 in human PBMC-derived macrophages assessed as reduction in C12-iE-DAP-stimulated IL6 mRNA expression preincubated for 1 hr followed by C12-iE-DAP stimulation for 90 mins by RT-qPCR analysis. In a few lines: as §1
For assay [12] the target is unchanged. As to the kind of experiment: Inhibition of NOD1 in human THP1 cells assessed as suppression of C12-iE-DAP-stimulated p38 phosphorylation at 1 to 10 uM preincubated for 1 hr followed by C12-iE-DAP stimulation after 45 mins by Western blot analysis. It is filed as cell-based. In a few lines: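 PMA (20 ng/mL, 48 h)-differentiated THP1 macrophages rested 24 h in PMA-free medium, serum-starved (0.1% FBS) overnight, pretreated 1 h with compound, stimulated 45 min with C12-iE-DAP 50 ng/mL. Lysates run on 8% SDS-PAGE, immunoblotted for phospho and total RIP2, p38, JNK, ERK and IκBα.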

For assay [13], the target named is T2, Nucleotide-binding oligomerization domain-containing protein 2. Description: Inhibition of NOD2 in human PBMC-derived macrophages assessed as reduction in MDP-stimulated ERK phosphorylation at 1 to 10 uM preincubated for 1 hr followed by MDP stimulation for 1 hr by Western blot analysis.
The target is the same in assay [14]. As to the kind of experiment: Inhibition of human NOD2 expressed in HEK293 cells assessed as reduction of MDP-mediated decrease in IkBalpha levels preincubated for 1 hr followed by MDP addition measured after 1 hr by Western blot analysis.

Structures are written as SMILES. Activity calls are given as the source filed them. No cut-off for these calls is given here.

T2 sequence (Q9HC29 whole entry, the tested form may be a part): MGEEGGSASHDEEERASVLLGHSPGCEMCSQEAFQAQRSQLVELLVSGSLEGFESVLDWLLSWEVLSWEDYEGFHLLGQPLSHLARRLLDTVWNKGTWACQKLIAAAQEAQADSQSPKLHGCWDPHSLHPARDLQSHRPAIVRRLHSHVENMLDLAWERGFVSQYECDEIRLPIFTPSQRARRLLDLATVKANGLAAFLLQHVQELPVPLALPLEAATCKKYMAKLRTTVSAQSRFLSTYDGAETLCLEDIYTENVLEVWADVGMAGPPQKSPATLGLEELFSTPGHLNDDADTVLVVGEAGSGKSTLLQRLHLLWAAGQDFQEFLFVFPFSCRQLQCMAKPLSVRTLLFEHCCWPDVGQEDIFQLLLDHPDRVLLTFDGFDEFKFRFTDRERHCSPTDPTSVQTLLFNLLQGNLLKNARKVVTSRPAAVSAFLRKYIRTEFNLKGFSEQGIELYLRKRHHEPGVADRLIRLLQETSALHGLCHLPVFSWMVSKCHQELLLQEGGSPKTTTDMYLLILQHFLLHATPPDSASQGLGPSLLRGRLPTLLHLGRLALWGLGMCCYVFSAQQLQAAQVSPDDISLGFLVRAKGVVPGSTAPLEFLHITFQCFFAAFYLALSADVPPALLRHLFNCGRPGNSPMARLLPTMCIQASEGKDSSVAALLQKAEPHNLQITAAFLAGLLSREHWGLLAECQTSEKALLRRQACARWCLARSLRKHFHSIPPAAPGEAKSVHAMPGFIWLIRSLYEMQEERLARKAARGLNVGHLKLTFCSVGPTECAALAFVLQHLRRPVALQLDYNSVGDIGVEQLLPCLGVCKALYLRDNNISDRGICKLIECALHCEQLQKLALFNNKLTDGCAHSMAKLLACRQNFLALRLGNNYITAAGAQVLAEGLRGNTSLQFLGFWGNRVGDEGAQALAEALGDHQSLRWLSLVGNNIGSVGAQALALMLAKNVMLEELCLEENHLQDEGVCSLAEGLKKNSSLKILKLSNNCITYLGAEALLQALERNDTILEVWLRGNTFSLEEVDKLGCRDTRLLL
Toll-like receptor 2 (Homo sapiens), sequence (O60603 whole entry, the tested form may be a part): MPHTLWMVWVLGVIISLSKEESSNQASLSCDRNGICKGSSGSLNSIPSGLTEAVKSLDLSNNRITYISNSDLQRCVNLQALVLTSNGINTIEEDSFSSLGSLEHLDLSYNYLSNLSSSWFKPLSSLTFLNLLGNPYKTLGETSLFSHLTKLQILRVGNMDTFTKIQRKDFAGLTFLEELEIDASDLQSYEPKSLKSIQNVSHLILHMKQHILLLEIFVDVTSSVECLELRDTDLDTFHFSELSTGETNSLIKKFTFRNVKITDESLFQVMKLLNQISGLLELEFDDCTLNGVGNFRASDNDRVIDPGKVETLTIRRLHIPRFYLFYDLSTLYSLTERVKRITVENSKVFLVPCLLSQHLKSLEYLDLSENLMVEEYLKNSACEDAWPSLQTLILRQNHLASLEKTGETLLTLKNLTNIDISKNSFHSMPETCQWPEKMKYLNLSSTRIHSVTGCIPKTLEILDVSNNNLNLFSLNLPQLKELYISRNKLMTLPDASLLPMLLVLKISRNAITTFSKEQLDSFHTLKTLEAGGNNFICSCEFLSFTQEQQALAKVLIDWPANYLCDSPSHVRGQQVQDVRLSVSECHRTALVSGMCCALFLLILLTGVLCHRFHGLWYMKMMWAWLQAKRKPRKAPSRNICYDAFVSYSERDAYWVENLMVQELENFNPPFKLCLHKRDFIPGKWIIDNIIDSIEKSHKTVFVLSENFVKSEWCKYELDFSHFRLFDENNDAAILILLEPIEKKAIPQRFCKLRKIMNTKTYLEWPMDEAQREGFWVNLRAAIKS
Toll-like receptor 4 (Homo sapiens), sequence (O00206 whole entry, the tested form may be a part): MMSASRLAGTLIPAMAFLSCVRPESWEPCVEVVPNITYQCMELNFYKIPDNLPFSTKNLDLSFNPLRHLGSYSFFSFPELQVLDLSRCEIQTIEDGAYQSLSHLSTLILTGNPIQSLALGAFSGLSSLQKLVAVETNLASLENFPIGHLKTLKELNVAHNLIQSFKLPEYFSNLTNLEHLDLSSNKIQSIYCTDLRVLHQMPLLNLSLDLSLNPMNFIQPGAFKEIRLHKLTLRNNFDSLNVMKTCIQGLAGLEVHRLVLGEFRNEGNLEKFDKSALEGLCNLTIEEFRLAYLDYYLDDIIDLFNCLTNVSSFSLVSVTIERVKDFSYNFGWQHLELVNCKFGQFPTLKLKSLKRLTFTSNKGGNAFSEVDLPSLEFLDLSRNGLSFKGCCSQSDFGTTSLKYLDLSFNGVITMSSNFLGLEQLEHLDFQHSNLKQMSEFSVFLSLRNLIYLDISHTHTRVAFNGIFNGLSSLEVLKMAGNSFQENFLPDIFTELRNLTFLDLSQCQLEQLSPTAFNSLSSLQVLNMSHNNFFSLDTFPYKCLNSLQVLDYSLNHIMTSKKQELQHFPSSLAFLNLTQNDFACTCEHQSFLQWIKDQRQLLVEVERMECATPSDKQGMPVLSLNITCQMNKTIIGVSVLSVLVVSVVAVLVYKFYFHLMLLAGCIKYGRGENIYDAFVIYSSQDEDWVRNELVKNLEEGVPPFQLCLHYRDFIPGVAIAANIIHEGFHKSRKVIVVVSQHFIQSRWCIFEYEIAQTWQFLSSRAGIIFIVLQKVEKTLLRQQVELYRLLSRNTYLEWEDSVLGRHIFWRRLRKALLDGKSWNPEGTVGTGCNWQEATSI

In the case of `CCCNC(=O)CC[C@H]1NC(=O)c2cc(Oc3cccc(N(C)C)c3)c(NC(=O)COCc3ccccc3)cc2NC1=O`, the inhibition result in [1] and in assay [8] was “inactive” each time. Further, the inhibition was 35.2% in assay [2]; “Dose-dependent effect” in assay [6]; 77.7% in assay [7]; 54.6% in assay [9]; “Dose-dependent effect” in [10]; “Dose-dependent effect” in assay [11]. Further, the inhibition result in assay [14] is “Dose-dependent effect”. Also, the inhibition entry in [3], in assay [5], in assay [12] and in [13] was “Active” throughout. For the same compound, in assay [4], the TGI result was “inactive”.

As usually defined, the inhibition is the percentage by which the read-out fell short of the control.
